Assay [1] concerns the target Survival motor neuron protein (Homo sapiens) (UniProt Q16637). Kind of assay: Activation of SMN expressed in HEK293 cells assessed as rate of induction by SMN2-promotor driven luciferase reporter gene assay relative to basal level. The format is cell-based. More on the design: concentration or dose not given beside the values. In a few lines:
(§1)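 HEK-293 cells stably carrying the SMN2 reporter construct, kept in DMEM with 10% FCS, glutamax, pyruvate, pen/strep and 200 µg/mL hygromycin, and assayed without hygromycin. 2,000 cells/well were plated and adhered overnight at 37 °C, 5% CO2. Compounds were added as a 7-point titration, 50 µM to 25 nM final, in 0.46% DMSO, for 30–36 h. OneGlo luminescence was normalized to 4.5 mM sodium butyrate (100%) and DMSO (0%).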
A general note: A reporter such as luciferase makes a cellular process visible.

For assay [2] the target is unchanged. Put plainly: Activation of SMN expressed in HEK293 cells assessed as concentration required to reach 50% of maximum luciferase signal by SMN2-promotor driven luciferase reporter gene assay. The assay is classed as cell-based. In a few lines:
as §1

Sequence of Survival motor neuron protein (Homo sapiens) (Q16637 whole entry): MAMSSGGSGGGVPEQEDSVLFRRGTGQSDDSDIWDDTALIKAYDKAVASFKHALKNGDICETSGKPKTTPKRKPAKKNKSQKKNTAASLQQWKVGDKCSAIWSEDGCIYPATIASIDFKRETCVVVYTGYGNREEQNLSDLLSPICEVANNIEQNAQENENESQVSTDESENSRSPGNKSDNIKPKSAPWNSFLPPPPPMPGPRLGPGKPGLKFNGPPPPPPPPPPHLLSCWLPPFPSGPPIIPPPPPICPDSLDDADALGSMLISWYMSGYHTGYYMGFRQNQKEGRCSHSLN

In the case of `CN(C)C(=O)c1ccc(-c2csc(N3CCC(C(N)=O)CC3)n2)cc1`, the Activity is 51% in assay [1] and 12.2 µM in assay [2].

For the compound `NC(=O)C1CCN(c2nc(-c3cccc(Br)c3)cs2)CC1`, the Activity in assay [1] came to 57%; in assay [2], 30.8 µM.

Regarding `NC(=O)C1CCN(c2nc(-c3ccc(-c4ccccc4)cc3)cs2)CC1`, the Activity in assay [1] stood at 58%; in assay [2], 24.4 µM.

With `Cn1ccc2cc(-c3csc(N4CCC(C(N)=O)CC4)n3)ccc21`, the Activity came to 534% in assay [1] and 7.72 µM in assay [2].

For the compound `Cc1ccc(-c2nnc(N3CCC(C(N)=O)CC3)s2)cc1`, the figures for the Activity in assay [1] and in assay [2] were 54% and 0.244 µM, respectively.

Regarding `COc1cc(OC)cc(-c2csc(N3CCC(C(N)=O)CC3)n2)c1`, the Activity in assay [1] was 45%; in assay [2], 7.72 µM.

`NC(=O)C1CCN(c2nccc(-c3ccc4c(c3)OCCO4)n2)CC1`: the Activity turned out to be 364% in assay [1] and 1.22 µM in assay [2].

On to `NC(=O)C1CCN(c2nc(-c3cccs3)cs2)CC1`, for which the Activity came to 51% in assay [1] and 7.72 µM in assay [2].

Regarding `COc1ccc(-c2csc(N3CCC(C(N)=O)CC3)n2)cc1`, the Activity in assay [1] came to 209%; in assay [2], 7.72 µM.

Consider `N#CC1CCN(c2nc(-c3ccc(Br)cc3)cs2)CC1`, for which the Activity worked out at 78% in assay [1] and 30.7 µM in assay [2].

`NC(=O)C1CCN(c2nc(-c3ccc4c(c3)OCCCO4)cs2)CC1`: the figures for the Activity in assay [1] and in assay [2] were 443% and 0.49 µM, respectively.

As to `CC(=O)c1ccc(-c2csc(N3CCC(C(N)=O)CC3)n2)cc1`, the results for the Activity in assay [1] and in assay [2] were 130% and 12.2 µM, respectively.

For the compound `NC(=O)C1CCN(c2nc(-c3cccc([N+](=O)[O-])c3)cs2)CC1`, the Activity in assay [1] was 20%; in assay [2], 3.87 µM.

As to `NC(=O)N1CCN(c2nc(-c3ccc(Br)cc3)cs2)CC1`, the values for the Activity in assay [1] and in assay [2] were 89% and 12.2 µM, respectively.

Take `NC(=O)C1CCN(c2ncc(-c3ccc(Cl)cc3)s2)CC1`: the values for the Activity in assay [1] and in assay [2] were 498% and 0.154 µM, respectively.

For the compound `NC(=O)C1CCN(c2ncnc(-c3ccc4c(c3)OCCCO4)n2)CC1`, the Activity in assay [1] is 186%; in assay [2] it was 2.44 µM.

For the compound `NC1CCN(c2nc(-c3ccc(Br)cc3)cs2)CC1`, the values for the Activity in assay [1] and in assay [2] were 182% and 2.44 µM, respectively.

As to `NC(=O)C1CCN(c2nc(-c3ccc(Oc4ccccc4)cc3)cs2)CC1`, the Activity in assay [1] is 240%; in assay [2], 4.87 µM.

Regarding `CN(C)c1cccc(-c2cnc(N3CCC(C(N)=O)CC3)s2)c1`, the results for the Activity in assay [1] and in assay [2] were 550% and 0.039 µM, respectively.

Regarding `NC(=O)C1CCN(c2ncc(-c3cccc(N4CCCCC4)c3)s2)CC1`, the Activity is 565% in assay [1] and 1.54 µM in assay [2].

With `CC(C)COc1ccc(-c2csc(N3CCC(C(N)=O)CC3)n2)cc1`, the figures for the Activity in assay [1] and in assay [2] were 54% and 3.07 µM, respectively.

For the compound `CN(C)c1cccc(-c2ncnc(N3CCC(C(N)=O)CC3)n2)c1`, the Activity in assay [1] turned out to be 200%; in assay [2] it was 1.22 µM.

On to `NC(=O)C1CCN(c2nc(-c3ccc(F)cc3)cs2)CC1`, for which the Activity in assay [1] was 288%; in assay [2], 3.87 µM.

Turning to `NC(=O)C1CCN(c2nc(-c3ccc4c(c3)OCO4)cs2)CC1`, the Activity in assay [1] was found to be 359%; in assay [2] it was 2.44 µM.

As for `NC(=O)C1CCN(c2nc(-c3ccc(Cl)cc3)cs2)CC1`, the Activity was 381% in assay [1] and 2.44 µM in assay [2].

For the compound `CN(C)c1cccc(-c2nnc(N3CCC(C(N)=O)CC3)s2)c1`, the results for the Activity in assay [1] and in assay [2] were 448% and 0.387 µM, respectively.

On to `CC(=O)N1CCN(c2nc(-c3ccc(Br)cc3)cs2)CC1`, for which the Activity in assay [1] stood at 234%; in assay [2] it was 3.07 µM.

Consider `CN(C)c1cccc(-c2csc(N3CCC(C(N)=O)CC3)n2)c1`, for which the results for the Activity in assay [1] and in assay [2] were 504% and 0.97 µM, respectively.

Turning to `c1c[nH]c(C2CCN(c3ncc(-c4ccc5c(c4)OCCCO5)s3)CC2)n1`, the figures for the Activity in assay [1] and in assay [2] were 129% and 2.44 µM, respectively.

The values above are taken from ChEMBL document CHEMBL1821687, “Discovery, synthesis, and biological evaluation of novel SMN protein modulators” (J Med Chem, 2011).
